ChEMBL document CHEMBL1126691, “Application of the hypersurface iterative projection method to bicyclic pyrazolidinone antibacterial agents” (1993)

test system: Pseudomonas; test: Minimum inhibitory concentration against Pseudomonas species.; format: functional
Summary of the method: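 MIC in µg/mL, determined by the 2-fold serial agar dilution method. These readings were excluded from the geometric-mean MIC used for the QSAR analysis.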

Compound | MIC
CO/N=C(\C(=O)N[C@H]1CN2CC(C(=O)C(F)(F)F)=C(C(=O)O)N2C1=O)c1csc(N)n1 | > 128 mg/L
CO/N=C(\C(=O)N[C@H]1CN2CC(/C=N/OCCc3ccccc3)=C(C(=O)O)N2C1=O)c1csc(N)n1 | > 128 mg/L
CO/N=C(\C(=O)N[C@H]1CN2CC(c3ccccc3)=C(C(=O)O)N2C1=O)c1csc(N)n1 | > 128 mg/L
CO/N=C(\C(=O)N[C@H]1CN2CC(S(=O)(=O)c3c(C)noc3C)=C(C(=O)O)N2C1=O)c1csc(N)n1 | > 128 mg/L
CO/N=C(\C(=O)N[C@H]1CN2CC(c3ccncc3)=C(C(=O)O)N2C1=O)c1csc(N)n1 | > 128 mg/L
CCS(=O)(=O)C1=C(C(=O)O)N2C(=O)[C@@H](NC(=O)/C(=N\OC)c3csc(N)n3)CN2C1 | > 128 mg/L
CO/N=C(\C(=O)N[C@H]1CN2CC(C(F)(F)F)=C(C(=O)O)N2C1=O)c1csc(N)n1 | > 128 mg/L
CCCOC(=O)C1=C(C(=O)O)N2C(=O)[C@@H](NC(=O)/C(=N\OC)c3csc(N)n3)CN2C1 | > 128 mg/L
CO/N=C(\C(=O)N[C@H]1CN2CC(COC(C)=O)=C(C(=O)O)N2C1=O)c1csc(N)n1 | > 128 mg/L
CO/N=C(\C(=O)N[C@H]1CN2CC(C#N)=C(C(=O)O)N2C1=O)c1csc(N)n1 | > 128 mg/L
CO/N=C(\C(=O)N[C@H]1CN2CC(SC)=C(C(=O)O)N2C1=O)c1csc(N)n1 | > 128 mg/L
CO/N=C(\C(=O)N[C@H]1CN2CC(C(=O)c3ccccc3)=C(C(=O)O)N2C1=O)c1csc(N)n1 | > 128 mg/L
C=CC1=C(C(=O)O)N2C(=O)[C@@H](NC(=O)/C(=N\OC)c3csc(N)n3)CN2C1 | > 128 mg/L
CO/N=C(\C(=O)N[C@H]1CN2CC(/C=N/OC)=C(C(=O)O)N2C1=O)c1csc(N)n1 | > 128 mg/L
CO/N=C(\C(=O)N[C@H]1CN2CC(NC(=O)OC)=C(C(=O)O)N2C1=O)c1csc(N)n1 | > 128 mg/L
CNC(=O)C1=C(C(=O)O)N2C(=O)[C@@H](NC(=O)/C(=N\OC)c3csc(N)n3)CN2C1 | > 128 mg/L
CCOC(=O)C1=C(C(=O)O)N2C(=O)[C@@H](NC(=O)/C(=N\OC)c3csc(N)n3)CN2C1 | > 128 mg/L
CO/N=C(\C(=O)N[C@H]1CN2CC=C(C(=O)O)N2C1=O)c1csc(N)n1 | > 128 mg/L

Compound | MIC
CO/N=C(\C(=O)N[C@H]1CN2CC(S(=O)(=O)c3ccccc3)=C(C(=O)O)N2C1=O)c1csc(N)n1 | > 128 mg/L
CCC(=O)C1=C(C(=O)O)N2C(=O)[C@@H](NC(=O)/C(=N\OC)c3csc(N)n3)CN2C1 | > 128 mg/L
CO/N=C(\C(=O)NC1CN2CC(S(C)(=O)=O)=C(C(=O)O)N2C1=O)c1csc(N)n1 (stereo unspecified) | > 128 mg/L
CCOP(=O)(OCC)C1=C(C(=O)O)N2C(=O)[C@@H](NC(=O)/C(=N\OC)c3csc(N)n3)CN2C1 | > 128 mg/L
CO/N=C(\C(=O)N[C@H]1CN2CC(C(=O)Nc3ccccc3)=C(C(=O)O)N2C1=O)c1csc(N)n1 | > 128 mg/L
CO/N=C(\C(=O)N[C@H]1CN2CC(P(=O)(OC)OC)=C(C(=O)O)N2C1=O)c1csc(N)n1 | > 128 mg/L
CO/N=C(\C(=O)N[C@H]1CN2CC(C(C)=O)=C(C(=O)O)N2C1=O)c1csc(N)n1 | > 128 mg/L
CO/N=C(\C(=O)N[C@H]1CN2CC(C(=O)OC)=C(C(=O)O)N2C1=O)c1csc(N)n1 | > 128 mg/L
C=CCO/N=C/C1=C(C(=O)O)N2C(=O)[C@@H](NC(=O)/C(=N\OC)c3csc(N)n3)CN2C1 | > 128 mg/L
CO/N=C(\C(=O)N[C@H]1CN2CC(Sc3nnnn3C)=C(C(=O)O)N2C1=O)c1csc(N)n1 | > 128 mg/L
CO/N=C(\C(=O)N[C@H]1CN2CC(S(=O)(=O)N(C)C)=C(C(=O)O)N2C1=O)c1csc(N)n1 | > 128 mg/L
CO/N=C(\C(=O)N[C@H]1CN2CC(c3ccccn3)=C(C(=O)O)N2C1=O)c1csc(N)n1 | > 128 mg/L
CO/N=C(\C(=O)N[C@H]1CN2CC(C(=O)CF)=C(C(=O)O)N2C1=O)c1csc(N)n1 | > 128 mg/L
CO/N=C(\C(=O)N[C@H]1CN2CC(S(=O)(=O)CCNC(C)=O)=C(C(=O)O)N2C1=O)c1csc(N)n1 | > 128 mg/L
CO/N=C(\C(=O)N[C@H]1CN2CC(c3cccs3)=C(C(=O)O)N2C1=O)c1csc(N)n1 | > 128 mg/L
CO/N=C(\C(=O)N[C@H]1CN2CC(C(=O)O)=C(C(=O)O)N2C1=O)c1csc(N)n1 | > 128 mg/L
CO/N=C(\C(=O)N[C@H]1CN2CC(Sc3nnc(C)s3)=C(C(=O)O)N2C1=O)c1csc(N)n1 | > 128 mg/L
CO/N=C(\C(=O)N[C@H]1CN2CC(C(=O)OCc3ccccc3)=C(C(=O)O)N2C1=O)c1csc(N)n1 | > 128 mg/L
